Most compounds without a hit are left out; they make up all but 2.7% or so of the library.
NTR1 ag = NTR1 (human) agonism. NTR1-U2OS beta-arrestin-GFP spot imaging, agonist mode. activation, % at 20 µM. 330,000 compounds, 0.17% hits. AID 493036;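 active = activation at or above 40% of the spot to cytoplasm intensity ratio, with at least 20 cells analyzed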
Target sequence (P30989 whole entry, looked up): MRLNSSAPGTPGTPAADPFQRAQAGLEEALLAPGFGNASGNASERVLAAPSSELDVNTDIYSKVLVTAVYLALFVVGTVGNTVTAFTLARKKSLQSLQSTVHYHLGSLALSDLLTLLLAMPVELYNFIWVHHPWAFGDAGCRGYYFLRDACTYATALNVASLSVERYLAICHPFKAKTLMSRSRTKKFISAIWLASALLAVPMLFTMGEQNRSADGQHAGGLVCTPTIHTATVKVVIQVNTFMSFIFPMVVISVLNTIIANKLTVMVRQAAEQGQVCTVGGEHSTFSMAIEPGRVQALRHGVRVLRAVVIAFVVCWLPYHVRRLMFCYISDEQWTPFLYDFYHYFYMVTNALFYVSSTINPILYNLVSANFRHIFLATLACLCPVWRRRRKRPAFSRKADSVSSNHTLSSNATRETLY
HTR2A ag = mouse HTR2A agonism via beta-arrestin recruitment; P35363; activation, % at 7.6 µM; CHO-K1 mHTR2A beta-arrestin complementation, luminescence; percent of 30 µM serotonin response; AID 624169; 360,000 compounds, 0.66% hits;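 active = activation above a run cutoff, the mean activation of all tested compounds plus 3 SD, cut at about 14% in these data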
MC4R antag cAMP = human MC4R antagonism in cAMP assay; MC4R-expressing cells, MTII-stimulated cAMP, LANCE TR-FRET; inhibition, % at 6.5 µM; 360,000 compounds, 0.48% hits;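 active = inhibition above its plate's cutoff, the mean of tested wells on that plate plus 3 SD, cut at about 29% in these data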
Target sequence (P32245 whole entry, looked up): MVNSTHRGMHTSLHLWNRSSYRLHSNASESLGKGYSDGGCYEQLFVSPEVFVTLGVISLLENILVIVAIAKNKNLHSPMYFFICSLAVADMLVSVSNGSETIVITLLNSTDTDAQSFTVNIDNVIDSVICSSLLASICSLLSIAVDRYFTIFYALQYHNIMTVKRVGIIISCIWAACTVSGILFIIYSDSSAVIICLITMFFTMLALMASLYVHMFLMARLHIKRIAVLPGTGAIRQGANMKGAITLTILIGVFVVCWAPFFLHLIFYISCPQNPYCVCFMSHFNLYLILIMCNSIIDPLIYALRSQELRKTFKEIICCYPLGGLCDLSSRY
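Material: human MC4R-expressing U2OS cells. Probe or stimulus: Melanotan II challenge. Dosing: 6.5 µM single dose. Times: 30-min compound, 1-h challenge, 1-h detection, room temperature. Technique: TR-FRET with Eu-cAMP and labeled anti-cAMP, 671 nm. Replication: singlicate.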
MC4R ag barr = activates human MC4R beta-arrestin recruitment. P32245. U2OS MC4R beta-arrestin complementation, luminescence; percent of melanotan II response, DMSO zero. activation, % at 8.9 µM. 360,000 compounds, 0.98% hits;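 active = activation above a per-plate cutoff, the mean activation of sample wells on that plate plus 3 SD, cut at about 8% in these data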
PREPL inh = inhibits the human prolyl oligopeptidase-like enzyme; Q4J6C6; AID 2751; recombinant PREPL, fluorescence polarization activity-based probe; 320,000 compounds, 0.68% hits; inhibition, % at 5.96 µM; in the data active = inhibition above about 43%
Lipid droplet = hepatic lipid droplet formation modulation. inhibition, % at 6.5 µM. AML12 mouse hepatocytes, oleate lipid droplets, BODIPY imaging. AID 1656. 240,000 compounds, 0.4% hits;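 active = lipid droplet intensity inhibited by at least 50%, with more than 500 cells counted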
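Assay system: AML12 mouse liver cells | Compound dosing: One dose, 6.5 µM compound | Read-out basis: Droplet intensity reduction, % inhibition | Measured by: Fluorescence imaging, 20x objective, two fields per well | Schedule: Overnight treatment with compound plus oleate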
MOR ag counter = counter-screen for mouse HTR2A agonists: human mu opioid receptor agonists. activation, % at 9.3 µM. shares compounds with HTR2A ag. 2,300 compounds, 5.3% hits. U2OS OPRM1 beta-arrestin PathHunter, luminescence; DMSO 0%, DAMGO 9.3 µM 100%. AID 624380;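 active = mean activation above the mean of DMSO-only wells plus 3 SD, cut at about 0.5% in these data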
HTR2A ag conf = mouse HTR2A agonism confirmed | shares compounds with HTR2A ag | CHO-K1 PathHunter beta-arrestin recruitment, luminescence; DMSO 0%, 30 µM serotonin 100% | activation, % at 7.6 µM | 2,300 compounds, 19% hits;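 active = mean activation across triplicates above the hit threshold derived in the original primary screen, cut at about 15% in these data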
Of the large screens only hits and unclear results are named; the others gave an inactive call (follow-up assays come after a bar, where shown).

CC(NCc1ccccc1Cl)C(O)c1ccccc1 (stereo not drawn)	none (no result: Lipid droplet)
COc1ccc(CCNCc2cccn2C)cc1	HTR2A ag 28 | MOR ag counter 0.5 | HTR2A ag conf 17
COc1cccc(CNCCc2ccc(F)cc2)c1	none (no result: Lipid droplet)
Cc1[nH]c2ccc(OC(F)(F)F)cc2c1CCNCc1cccc([N+](=O)[O-])c1	none
COc1cc2c(cc1OC)C13CCN4CC5CCOC6CC(=O)N2C1C6C5CC43 (stereo not drawn)	none (no result: NTR1 ag, PREPL inh, Lipid droplet)
CCC(=NCCc1c[nH]c2ccccc12)c1c(O)n(C)c(=O)n(C)c1=O	HTR2A ag 27 | MOR ag counter inactive | HTR2A ag conf inactive
COc1cc(C)cc2oc(=O)c(CC(=O)N3C[C@H]4C[C@@H](C3)c3cccc(=O)n3C4)c(C)c12	none (no result: Lipid droplet)
COc1ccc(-n2nnnc2C(c2ccccc2OC(F)(F)F)N2CCC(n3c(=O)[nH]c4ccccc43)CC2)cc1 (stereo not drawn)	HTR2A ag 16 (no result: NTR1 ag, MC4R antag cAMP, MC4R ag barr, PREPL inh, Lipid droplet) | HTR2A ag conf inactive
Oc1ccc(C2=CCNCC2)cc1O	HTR2A ag 36 (no result: Lipid droplet) | MOR ag counter inactive | HTR2A ag conf 117
CC(N)Cc1c[nH]c2cc3c(cc12)OCCO3 (stereo not drawn)	none
O=C(NCNC(=O)NC1C(=O)NC(=O)N1CO)NC1C(=O)NC(=O)N1CO (stereo not drawn)	HTR2A ag 17 (no result: Lipid droplet) | MOR ag counter inactive | HTR2A ag conf inactive
Fc1ccccc1CNCCc1c[nH]c2ccccc12	HTR2A ag 19 (no result: Lipid droplet) | MOR ag counter inactive | HTR2A ag conf 24
Fc1ccc(CNCCc2c[nH]c3ccccc23)cc1	none
Fc1ccc(CCNCc2ccc(Br)cc2)cc1	none
CNCCc1ccc(O)c(O)c1	HTR2A ag 28 (no result: Lipid droplet) | MOR ag counter inactive | HTR2A ag conf 161
CC(Cc1ccccc1)NC(=O)/C=C/c1ccc(Cl)cc1 (stereo not drawn)	none
Fc1ccc(CCNCc2cccc(Cl)c2)cc1	HTR2A ag 24 (no result: Lipid droplet) | MOR ag counter inactive | HTR2A ag conf inactive
CCCCCSc1cc(OC)c(CCNC)cc1OC	HTR2A ag 15 | MOR ag counter inactive | HTR2A ag conf inactive
Cc1cc(O)c2c(C)c(CC(=O)N3C[C@H]4C[C@@H](C3)c3cccc(=O)n3C4)c(=O)oc2c1	HTR2A ag 19 | MOR ag counter inactive | HTR2A ag conf inactive
CN1CCN(Cc2cc3c(cc2[N+](=O)[O-])OCO3)CC1	none
CN1[C@H]2CC[C@@H]1C(C(=O)N1CCOCC1)=C(O)C2	none (no result: Lipid droplet)
CCCN1CC[C@@H]2c3cc(O)ccc3CC[C@@H]21	HTR2A ag 17 (no result: Lipid droplet) | MOR ag counter inactive | HTR2A ag conf 49
COC(=O)[C@@H]1N=C(c2ccc(OC)cc2)O[C@]12C(=O)N(Cc1ccc(OC)cc1)c1ccccc12	none (no result: NTR1 ag, MC4R antag cAMP, MC4R ag barr, PREPL inh, Lipid droplet)
Oc1c(Cl)c(Cl)c(Cl)c(Cl)c1Cl	none (no result: Lipid droplet)
CCOc1cccc(CNCCc2c(C)[nH]c3ccc(OC(F)(F)F)cc23)c1O	HTR2A ag 27, MC4R ag barr 17 | MOR ag counter 1.2 | HTR2A ag conf 22
O=[N+]([O-])c1ccc(N2CCNCC2)cc1Sc1ccccn1	HTR2A ag 25 | MOR ag counter inactive | HTR2A ag conf inactive
C[C@@H]1CN([C@@H](C)CO)C(=O)CCCn2cc(nn2)CO[C@H]1CN(C)C(=O)Oc1ccc2ccccc2c1	none (no result: NTR1 ag, PREPL inh, Lipid droplet)
CC(N)Cc1c[nH]c2ccc(Cl)cc12 (stereo not drawn)	HTR2A ag 80 (no result: Lipid droplet) | MOR ag counter inactive | HTR2A ag conf 55
CCOC(=O)[C@]12Cc3cc(C)ccc3[C@H]1N(C(C)C)C(=O)c1ccccc12	none (no result: NTR1 ag, MC4R antag cAMP, MC4R ag barr, PREPL inh, Lipid droplet)
CC1C2Cc3ccc(O)cc3[C@]1(C)CCN2CCc1ccccc1 (stereo partly drawn)	none (no result: Lipid droplet)
COc1cccc(CCNCc2c(F)cccc2F)c1	HTR2A ag 21 | MOR ag counter inactive | HTR2A ag conf inactive
CCC1=Nc2cc(C(=O)N3CCC4(CC3)OCCO4)ccc2Sc2ccc(Br)cc21	none
CCCCCCCSc1cc(OC)c(CCNC)cc1OC	HTR2A ag 46 (no result: Lipid droplet) | MOR ag counter inactive | HTR2A ag conf 17
O=C(Nc1ccc(C(=O)O)cc1)Oc1ccc(N(CCCl)CCCl)cc1	none (no result: NTR1 ag, MC4R antag cAMP, MC4R ag barr, PREPL inh, Lipid droplet)
Fc1ccccc1CNCCc1ccc2c(c1)OCO2	HTR2A ag 21 | MOR ag counter inactive | HTR2A ag conf inactive
COc1cccc(CNCCc2c[nH]c3ccccc23)c1	HTR2A ag 32 | MOR ag counter inactive | HTR2A ag conf 34
COc1c2c(cc3c1OCO3)CCN(C)C2	HTR2A ag 18 (no result: Lipid droplet) | MOR ag counter inactive | HTR2A ag conf 53
Clc1ccc(CNCCc2ccc3c(c2)OCO3)cc1	none
CCOC(=O)[C@]12Cc3cc(C)ccc3[C@H]1N(Cc1ccccc1)C(=O)c1cc(F)c(F)cc12	none (no result: NTR1 ag, MC4R antag cAMP, MC4R ag barr, PREPL inh, Lipid droplet)
Clc1cccc(N2Cc3ccccc3-n3nncc3C2)c1	none (no result: NTR1 ag, MC4R antag cAMP, MC4R ag barr, PREPL inh, Lipid droplet)
Nc1cc(N2CCNCC2)ccc1[N+](=O)[O-]	HTR2A ag 42 | MOR ag counter inactive | HTR2A ag conf 28
CC(C)N1CCOC(c2ccc(O)c(O)c2)C1 (stereo not drawn)	HTR2A ag 35 (no result: NTR1 ag, MC4R antag cAMP, MC4R ag barr, PREPL inh, Lipid droplet) | MOR ag counter inactive | HTR2A ag conf 113
COP(=O)(OC)C(NC(=O)/C=C/c1ccccc1)C(Cl)(Cl)Cl (stereo not drawn)	HTR2A ag 19 | MOR ag counter inactive | HTR2A ag conf inactive
Cc1ccc(Cn2ccccc2=N)cc1	none (no result: NTR1 ag, PREPL inh, Lipid droplet)
C[C@@H]1CN([C@H](C)CO)C(=O)CCCn2nncc2CO[C@@H]1CN(C)C(=O)Oc1ccc2ccccc2c1	none (no result: NTR1 ag, PREPL inh, Lipid droplet)
CC(=O)C1C(N2CC2)CC2C3CC=C4CC(O)CCC4(C)C3CCC21C (stereo not drawn)	HTR2A ag 33 (no result: NTR1 ag, PREPL inh, Lipid droplet) | MOR ag counter inactive | HTR2A ag conf inactive
Clc1cccc(CNCCc2ccc3c(c2)OCO3)c1	HTR2A ag 32 (no result: Lipid droplet) | MOR ag counter inactive | HTR2A ag conf inactive
CC(NCc1ccc(Cl)c(Cl)c1)C(O)c1ccccc1 (stereo not drawn)	HTR2A ag 16 | MOR ag counter inactive | HTR2A ag conf inactive
COc1ccc(C(c2nnnn2-c2ccc3c(c2)OCCO3)N2CCC(n3c(=O)[nH]c4ccccc43)CC2)cc1 (stereo not drawn)	HTR2A ag 18 (no result: NTR1 ag, MC4R antag cAMP, MC4R ag barr, PREPL inh, Lipid droplet) | HTR2A ag conf 15
COc1cc2c(cc1OC)-c1c3c(cc4c1[C@@H](C2)N(C)CC4)OCO3	none
Clc1ccc2sc(C3CCNCC3)nc2c1	HTR2A ag 38 | MOR ag counter inactive | HTR2A ag conf 15
